The target of data set [1] is human GluN1/GluN2B receptors (Homo sapiens, UniProt Q05586+Q13224). Format: cell-based. The settings on record: for IC50: n = 6−12; for %control at 1 μM, mean (99% CI), GluN2B: 1 μM compound, percent of maximal response to 100 μM glutamate/glycine.
Data set [2] is described as follows: LogD by shake-flask method with 18F-labeled tracers. Format: physicochemical. The settings on record: pH 7.4.
Data set [3] concerns the target GluN2B subunit (Rattus norvegicus, UniProt P35439+Q00960). Briefly: In vitro autoradiography in rat brain sections. The class given is binding.
The subject of data set [4] is GluN2B subunit. In words: In vitro autoradiography in NHP brain sections. The class given is binding. To be noted: self-blocking 13 10 μM. In a few lines: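 Brain sections (20 μm) preincubated 20 min in 50 mM Tris-HCl pH 7.4 at room temperature, then incubated 60 min at room temperature with 18F-labelled test compound (37 kBq/mL, 1.58 nM). Self-block: 30 min pretreatment with unlabelled test compound (10 μM, 0.1% DMSO, 1% ethanol in buffer), then cold-buffer wash. Washed, dried, exposed to imaging plates overnight. Regional signal (gray value/unit area) expressed as a ratio to forebrain white matter.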

Data set [5] is described as follows: Whole body ex vivo biodistribution in mice. In a few lines:
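Female CD1 (ICR) mice (8 weeks, 23–27 g) were injected via tail vein with tracer, 740 kBq/100 μL saline containing 5% ethanol. Animals were killed at 2, 10, 30 and 60 min. Organs were removed, weighed and gamma-counted. %ID/g of wet tissue (stomach as %ID/organ) was calculated against diluted aliquots of the injected dose, with decay correction.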

Data set [6] can be described thus: Radiometabolite analysis in mice. The class given is in vivo. To be noted: ICR mice, 15 min post injection, n = 2. In a few lines: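 Female CD1 (ICR) mice (8 weeks, 23–27 g) received tracer IV via tail vein and were killed at 15 min. Plasma was deproteinized with ice-cold CH3CN, and brain was homogenized in ice-cold CH3CN, with repeated centrifugation at 4 °C. Supernatants were spiked with unlabelled reference and run on C18 radioHPLC (CH3CN/H2O 55/45, 5 mL/min). Fractions were gamma-counted; parent % = parent counts/total counts × 100.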

For data set [7], the system named is GluN1/GluN2A/GluN2A (2A/2A). In words: Inhibition of diheteromeric 2A/2A receptors. Format: cell-based. To be noted: wild-type 2A/2A, 1 μM compound. In a few lines: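 Xenopus laevis stage VI oocytes injected with 5–10 ng receptor cRNA and kept at 15 °C in Barth's medium. Two-electrode voltage clamp run 2–7 days later at room temperature, holding −40 mV, in 90 mM NaCl, 1 KCl, 10 HEPES, 0.5 BaCl2, 0.01 EDTA, pH 7.4. Test compound (20 mM DMSO stock; final DMSO 0.05–0.5%) co-applied with 100 μM glutamate/100 μM glycine. Response given as % of response to agonists alone.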

Where [8] appears, read: IC50, mean, 100 μM glutamate/glycine coapplied with increasing concentrations.
Setting [9] is: pIC50, mean (95% CI), 100 μM glutamate/glycine.
[10] abbreviates: rat, self-blocking 13 10 μM, n = 3.
Setting [11] is: remained high until 10 min post injection.

SMILES strings stand for the structures. Like-named read-outs stand apart in the source and are kept apart here. Some results are limits rather than exact numbers.

Chain of GluN2B subunit (Rattus norvegicus, UniProt P35439+Q00960) (Q00960 27-1482, other chains not shown): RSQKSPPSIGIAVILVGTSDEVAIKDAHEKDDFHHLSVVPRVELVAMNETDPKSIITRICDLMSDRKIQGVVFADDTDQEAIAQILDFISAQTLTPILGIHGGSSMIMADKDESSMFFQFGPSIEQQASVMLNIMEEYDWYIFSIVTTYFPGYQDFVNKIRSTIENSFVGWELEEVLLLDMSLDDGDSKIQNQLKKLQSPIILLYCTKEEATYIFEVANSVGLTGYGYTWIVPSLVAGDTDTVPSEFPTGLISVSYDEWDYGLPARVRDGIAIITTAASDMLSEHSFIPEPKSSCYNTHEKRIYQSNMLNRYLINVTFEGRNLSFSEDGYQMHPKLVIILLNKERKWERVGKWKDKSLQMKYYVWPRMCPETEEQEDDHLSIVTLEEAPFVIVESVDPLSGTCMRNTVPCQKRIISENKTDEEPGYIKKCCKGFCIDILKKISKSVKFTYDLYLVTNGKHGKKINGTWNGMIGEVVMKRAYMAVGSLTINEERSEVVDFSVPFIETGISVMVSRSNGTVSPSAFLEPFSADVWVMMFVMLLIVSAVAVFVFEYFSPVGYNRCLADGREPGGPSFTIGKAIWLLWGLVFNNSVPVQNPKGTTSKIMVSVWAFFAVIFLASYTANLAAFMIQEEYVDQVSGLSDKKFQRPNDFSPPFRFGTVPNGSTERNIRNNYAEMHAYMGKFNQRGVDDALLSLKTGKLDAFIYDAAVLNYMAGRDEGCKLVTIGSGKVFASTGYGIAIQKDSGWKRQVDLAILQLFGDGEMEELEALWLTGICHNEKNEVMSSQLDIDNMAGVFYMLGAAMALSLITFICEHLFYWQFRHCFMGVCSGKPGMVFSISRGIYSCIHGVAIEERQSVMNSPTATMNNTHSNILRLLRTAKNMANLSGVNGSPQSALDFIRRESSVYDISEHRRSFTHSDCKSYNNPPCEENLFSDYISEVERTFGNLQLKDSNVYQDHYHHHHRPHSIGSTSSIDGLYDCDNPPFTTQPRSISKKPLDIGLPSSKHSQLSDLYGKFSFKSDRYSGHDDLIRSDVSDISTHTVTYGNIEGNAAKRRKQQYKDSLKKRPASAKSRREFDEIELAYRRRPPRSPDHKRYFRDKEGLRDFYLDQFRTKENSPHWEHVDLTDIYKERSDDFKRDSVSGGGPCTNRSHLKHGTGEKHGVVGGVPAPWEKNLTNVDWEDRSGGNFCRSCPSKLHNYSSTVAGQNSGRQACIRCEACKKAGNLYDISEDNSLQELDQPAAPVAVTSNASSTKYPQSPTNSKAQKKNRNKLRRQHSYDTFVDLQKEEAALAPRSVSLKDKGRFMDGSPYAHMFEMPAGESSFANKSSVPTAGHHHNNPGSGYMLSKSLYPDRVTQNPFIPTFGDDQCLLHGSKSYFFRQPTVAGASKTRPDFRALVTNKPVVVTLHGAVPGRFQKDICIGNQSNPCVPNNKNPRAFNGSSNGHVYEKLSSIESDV
Chain of human GluN1/GluN2B receptors (Q13224 27-1484, other chains not shown): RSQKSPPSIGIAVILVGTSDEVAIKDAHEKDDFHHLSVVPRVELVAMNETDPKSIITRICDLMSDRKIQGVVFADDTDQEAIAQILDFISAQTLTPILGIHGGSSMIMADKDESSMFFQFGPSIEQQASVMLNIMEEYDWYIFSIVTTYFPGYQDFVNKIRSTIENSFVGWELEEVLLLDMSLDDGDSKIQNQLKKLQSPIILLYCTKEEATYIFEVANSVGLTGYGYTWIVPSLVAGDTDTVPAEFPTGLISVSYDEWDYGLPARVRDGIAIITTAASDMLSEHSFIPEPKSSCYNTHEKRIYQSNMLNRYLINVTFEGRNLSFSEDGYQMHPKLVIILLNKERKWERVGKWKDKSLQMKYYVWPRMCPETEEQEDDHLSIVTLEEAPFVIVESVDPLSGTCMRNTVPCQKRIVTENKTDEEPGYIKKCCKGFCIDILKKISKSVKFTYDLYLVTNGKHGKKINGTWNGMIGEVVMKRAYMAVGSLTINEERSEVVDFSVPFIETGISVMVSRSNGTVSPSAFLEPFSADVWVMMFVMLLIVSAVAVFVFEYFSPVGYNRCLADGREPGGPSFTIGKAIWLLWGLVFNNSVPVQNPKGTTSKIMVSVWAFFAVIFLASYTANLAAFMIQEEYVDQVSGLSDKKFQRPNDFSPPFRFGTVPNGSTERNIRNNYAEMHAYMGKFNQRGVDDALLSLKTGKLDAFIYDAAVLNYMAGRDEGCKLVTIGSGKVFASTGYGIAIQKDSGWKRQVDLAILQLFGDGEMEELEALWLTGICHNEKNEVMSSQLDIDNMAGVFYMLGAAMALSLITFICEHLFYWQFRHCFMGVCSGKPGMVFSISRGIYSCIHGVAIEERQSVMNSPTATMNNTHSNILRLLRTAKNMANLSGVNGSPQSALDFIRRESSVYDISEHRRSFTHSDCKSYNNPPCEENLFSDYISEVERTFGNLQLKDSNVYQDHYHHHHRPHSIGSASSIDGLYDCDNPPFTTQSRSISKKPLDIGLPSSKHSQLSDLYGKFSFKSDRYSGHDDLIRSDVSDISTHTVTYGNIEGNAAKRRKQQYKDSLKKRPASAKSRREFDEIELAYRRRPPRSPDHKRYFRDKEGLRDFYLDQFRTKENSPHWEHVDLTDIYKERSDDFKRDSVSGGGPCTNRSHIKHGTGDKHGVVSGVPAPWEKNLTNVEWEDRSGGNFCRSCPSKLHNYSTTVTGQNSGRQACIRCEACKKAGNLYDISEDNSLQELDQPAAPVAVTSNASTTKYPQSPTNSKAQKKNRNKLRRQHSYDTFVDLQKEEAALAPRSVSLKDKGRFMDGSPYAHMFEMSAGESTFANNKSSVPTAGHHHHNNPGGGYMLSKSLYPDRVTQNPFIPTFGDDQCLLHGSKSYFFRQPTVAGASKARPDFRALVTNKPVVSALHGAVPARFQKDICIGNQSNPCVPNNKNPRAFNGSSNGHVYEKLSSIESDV

Broadly, the IC50 is the concentration at which inhibition is half-maximal. A high value points to a need for much substance. On to `COc1cnc(OCc2cn(-c3ccc(C)c(F)c3)nn2)nc1` [Compound 14, 2-((1-(3-Fluoro-4-methylphenyl)-1H-1,2,3-triazol-4-yl)methoxy)-5-methoxypyrimidine], for which the IC50 in data set [1] (setting [8]) is 89 nM; in data set [1] (setting [9]), 75.9 nM.
What is called logD is lipophilicity at a set pH, counting ionised and neutral species. Turning to `COc1cnc(OCc2cn(-c3ccc([18F])c(C)c3)nn2)nc1` [[^18F]13, 2-((1-(4-[^18F]fluoro-3-methylphenyl)-1H-1,2,3-triazol-4-yl)methoxy)-5-methoxypyrimidine], the logD in data set [2] is 2.89. Moreover, the “reduction of uptake by self-blocking” value on GluN2B subunit [3] (rat brain sections, cold compound 13 10 μM) is given as ~ 90%. Also, at GluN2B subunit [3] (setting [10]), the “specific binding, frontal cortex” value was 94%; the “specific binding, hippocampus” value was 94%; the “specific binding, striatum” value stood at 92%; the “specific binding, thalamus” value is listed as 88%. In the data set with GluN2B subunit [4], the “specific binding, caudate nucleus” value was 79%; the “specific binding, entorhinal cortex” value is 89%; the “specific binding, insular cortex” value was 82%; the “specific binding, putamen” value is listed as 73%. Also, the “specific binding, thalamus” value with GluN2B subunit [4] is listed as 53%. Moreover, the “specific binding, hippocampus” value in the data set with GluN2B subunit [4] (n = 3) turned out to be 87%. This molecule had a bone uptake in data set [5] of under 2 %ID/g. Further, the “initial uptake in heart, lung, kidney, liver, and small intestine” value in data set [5] (2 min postinjection) was over 5 % ID/g. In addition, in data set [5] (60 min postinjection), the “uptake in heart, lung, kidney, spleen, pancreas, and muscle” value was under 0.6 % ID/g. The “brain uptake at 2 min (brain2min)” value in data set [5] (i.v., 2 min post injection) stood at 3.60 % ID/g. For the same molecule, in data set [5] (i.v., 10 min post injection), the “brain uptake at 10 min” value is 0.72 %ID/g. Also, the “brain uptake at 60 min” value in data set [5] (i.v., 60 min post injection) was 0.018 % ID/g. In addition, in data set [5] (setting [11]), the liver uptake is recorded as 20.84 % ID/g and the small intestine uptake came to 39.15 % ID/g. For the same molecule, in data set [6], the “parent fraction in brain” value was determined as 56.6%, the “parent fraction in liver” value is on record as 5.1% and the “parent fraction in plasma” value was determined as 11.8%.
`COc1cnc(OCc2cn(-c3ccc(F)c(Br)c3)nn2)nc1` [Compound 11, 2-((1-(3-Bromo-4-fluorophenyl)-1H-1,2,3-triazol-4-yl)methoxy)-5-methoxypyrimidine]: the “%control at 1 μM, mean (99% CI), GluN2B” value in data set [1] is 13 (7, 19) %. For the same molecule, the IC50 is 19 nM in data set [1] (setting [8]) and 19.1 nM in data set [1] (setting [9]). The “sensitivity of 2A/2A responses” value in data set [7] was “insensitive”. In data set [2], this molecule showed a logD of 3.14 ± 0.037.
As to `COc1cnc(OCc2cn(-c3ccc(Br)c(F)c3)nn2)nc1` [Compound 12, 2-((1-(4-Bromo-3-fluorophenyl)-1H-1,2,3-triazol-4-yl)methoxy)-5-methoxypyrimidine], the IC50 was 339 nM in data set [1] (setting [8]) and 282 nM in data set [1] (setting [9]).
Regarding `COc1cnc(OCc2cn(-c3ccc(F)c(C)c3)nn2)nc1` [Compound 13, 2-((1-(4-Fluoro-3-methylphenyl)-1H-1,2,3-triazol-4-yl)methoxy)-5-methoxypyrimidine], the “%control at 1 μM, mean (99% CI), GluN2B” value in data set [1] is recorded as 17 (11, 23) %. Also, in data set [7], the “sensitivity of 2A/2A responses” value is recorded as “insensitive”. This molecule also gave a logD in data set [2] of 2.89 ± 0.037.

The values above are taken from PMC6727982 (ACS chemical neuroscience, 2019).
